Test results as given in ChEMBL document CHEMBL3414496, “Synthesis and biological evaluation of novel 2-heteroarylimino-1,3-thiazolidin-4-ones as potential anti-tumor agents” (Eur J Med Chem, 2015).
Activity calls are given as the source filed them. No cut-off for these calls is given here.

Experiments:
HT-29 [1] = test: Induction of NQO1 expression in human HT-29 cells at 1.5 uM after 6 hrs by Western blotting method; format: functional
Method in brief: (§1)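 Whole-cell lysates from treated HT29 cells in pH 7.5 Hepes/KOH buffer with EDTA, KCl, Igepal, DTT and protease inhibitors. 50 µg protein run on 10-15% SDS-PAGE and transferred to nitrocellulose. Probed overnight at 4°C with anti-HO-1 (1:1 000), anti-NQO1 (1:1 000) or anti-GCL (1:500), then HRP secondary for 45 min and chemiluminescence. Bands normalized to GAPDH (1:10 000), with the DMSO ratio set to 1.00. Representative of three experiments.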

HT-29 [2] = test: Induction of NQO1 expression in human HT-29 cells at 1.5 uM after 4 hrs by Western blotting method; format: functional; method in brief: as §1
HT-29 [3] = test: Induction of ROS generation in human HT-29 cells at cytotoxic IC50 level after 30 mins by DCF-DA staining based fluorescence assay; format: functional, cell-based
Method in brief: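 HT29 cells treated two days after seeding, then loaded with 50 µM DCF-DA for 15 min at 37°C. Cells trypsinized, washed and resuspended in PBS, and 30 000 cells/sample read by flow cytometry (FL-1). Expressed as % of DMSO-treated cells; […] for 1 h served as positive control. Triplicates from three independent experiments.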

HT-29 [4] = test: Induction of NQO1 expression in human HT-29 cells at 10 uM after 4 hrs by Western blotting method; format: functional; method in brief: as §1
HT-29 [5] = test: Induction of NQO1 expression in human HT-29 cells at 10 uM after 2 hrs by Western blotting method; format: functional; method in brief: as §1
HT-29 [6] = test: Induction of HO1 expression in human HT-29 cells at 6.4 uM after 4 hrs by Western blotting method; format: functional
Method in brief: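 HT29 whole-cell lysates in Hepes/KOH pH 7.5 with EDTA, KCl, NP40, DTT, protease inhibitors; 50 µg protein on 10–15% SDS-PAGE, nitrocellulose, overnight 4°C primary antibody (GCL 1:500, HO-1 1:1000), HRP secondary, chemiluminescence. Bands normalized to GAPDH (1:10 000), DMSO ratio set at 1.00; representative of three independent experiments.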

HT-29 [7] = test: Induction of NQO1 expression in human HT-29 cells at 6.4 uM after 4 hrs by Western blotting method; format: functional; method in brief: as §1
HT-29 [8] = test: Induction of NQO1 expression in human HT-29 cells at 3.8 uM after 24 hrs by Western blotting method; format: functional; method in brief: as §1

CN(C)c1ccc(/C=C2\S/C(=N\c3csc(-c4ccc(Cl)cc4)c3)NC2=O)cc1
fold change (FC) (HT-29 [1]): 1.26
fold change (FC) (HT-29 [2]): 1.06

COc1ccc(/C=C2\S/C(=N\c3csc(-c4ccc(Cl)cc4)c3)NC2=O)cc1OC
Activity (HT-29 [3]): Active
fold change (FC) (HT-29 [4]): 1.26
fold change (FC) (HT-29 [5]): 1.04

Cc1ccc(/C=C2\S/C(=N\c3csc(-c4ccc(Cl)cc4)c3)NC2=O)cc1
fold change (FC) (HT-29 [6]): 1
fold change (FC) (HT-29 [7]): 2.59

COc1ccc(/C=C2\S/C(=N\c3csc(-c4ccc(Cl)cc4)c3)NC2=O)cc1
fold change (FC) (HT-29 [8]): 0.88
